{"source": "ChEMBL document CHEMBL1124067", "about": "“Design of potent cyclic gonadotropin releasing hormone antagonists” (J Med Chem, 1988)", "type_in_all_cases": "functional", "key": {"[1]": {"test_system": "Rattus norvegicus", "experiment": "Effect of oral administration of compound (3 mg) on LH secretion by castrated male rats; ng of LH/mL", "procedure,_shortened": "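Adult Sprague-Dawley male rats, castrated under light ether anesthesia 7-10 days before assay. Peptide dissolved in 2 N HOAc, then diluted in 0.1% BSA-0.04 M phosphate buffer pH 7.4. Given by gavage tube (0.5 mL) under ether. Blood sampled before treatment and 5 h after. Plasma LH in ng/mL, mean ± SEM, five rats per treatment.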"}, "[2]": {"organism": "Rattus norvegicus", "experiment": "Effect on GnRH-induced LH secretion in intact male rats at 100 ug of compound along with 50 ng of GnRH; ng of LH/mL", "procedure,_shortened": "(§1)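 Intact adult male Sprague-Dawley rats. Antagonist injected iv into the jugular vein (1 mL) under ether, immediately before GnRH. Peptide dissolved in 2 N HOAc, then diluted in 0.1% BSA-0.04 M phosphate buffer pH 7.4. Blood taken 10 min after injection. Plasma LH in ng/mL ± SEM, six rats per treatment.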"}, "[3]": {"organism": "Rattus norvegicus", "experiment": "Effect on GnRH-induced LH secretion in intact male rats at 25 ug of compound along with 50 ng of GnRH; ng of LH/mL", "procedure,_shortened": "as §1"}, "[4]": {"test_system": "Rattus norvegicus", "experiment": "In vivo antiovulatory assay (AOA) carried out in rats injected sc", "procedure,_shortened": "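Antiovulatory assay following Corbin and Beattie. Cycling rats injected sc at noon on proestrus with peptide dissolved in saline (200 μL). Dose in micrograms; read-out is the number of rats ovulating out of the total.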"}}, "note": "Values joined by “and” are separate entries in the source; they are usually repeats but may differ in a detail not shown here. Equal entries are not always repeated. Positions of bridges follow the written chain, without caps; N, C: chain ends. Non-standard residues stand in square brackets, D forms with d. Residues, ends and D or L forms follow the SMILES beside them. dPhe(4-Cl) = N[C@H](Cc1ccc(Cl)cc1)C(=O)O; d2Nal = N[C@H](Cc1ccc2ccccc2c1)C(=O)O; d3Pal = N[C@H](Cc1cccnc1)C(=O)O"}
{"smiles": "CC(=O)N[C@H](Cc1ccc2ccccc2c1)C(=O)N[C@H](Cc1ccc(Cl)cc1)C(=O)N[C@H](Cc1cccnc1)C(=O)N[C@H]1CSSC[C@@H](C(N)=O)NC(=O)[C@@H]2CCCN2C(=O)[C@H](CCCNC(=N)N)NC(=O)[C@H](CC(C)C)NC(=O)[C@@H](Cc2cccnc2)NC(=O)[C@H](CCCNC(=N)N)NC1=O", "note": "(Ac-[d2Nal][dPhe(4-Cl)][d3Pal]CR[d3Pal]LRPC-NH2; disulfide 4-10)", "values": [{"measurement": "Activity", "setting": "[1]", "result": 8.31}, {"measurement": "Activity", "setting": "[2]", "result": 1.4}, {"measurement": "Activity", "setting": "[3]", "result": 1.62}, {"measurement": "Dose", "setting": "[4]", "result": "10 µg and 25 µg"}]}
